Test results taken from ChEMBL document CHEMBL2429730, “C23 steroids from the venom of Bufo bufo gargarizans” (J Nat Prod, 2013).
The source made the active and inactive calls. No cut-off for these calls is given here.

Legend:
[1] = Cytotoxicity against KM mouse splenic lymphocytes; settings: Splenic lymphocyte
[2] = system: HepG2; assay: Cytotoxicity against human HepG2 cells after 24 hrs by MTT assay; type: functional, cell-based; settings: HepG2, 24 h
[3] = system: A549; assay: Cytotoxicity against human A549 cells after 24 hrs by MTT assay; type: functional, cell-based; settings: A549, 24 h
[4] = organism: Sus scrofa; assay: Inhibition of Na(+)/K(+) ATPase in pig cerebral cortex assessed as release of inorganic phosphate at 50 uM after 15 mins by colorimetric method; type: tissue-based
[5] = Inhibition of Na(+)/K(+) ATPase in pig cerebral cortex assessed as release of inorganic phosphate after 15 mins by colorimetric method
[6] = Cytotoxicity against KM mouse splenic lymphocytes assessed as cell viability at 5 uM; parameters: species or system Splenic lymphocyte; settings: read-out: Activity
In short: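 Spleens from KM mice were homogenized in PBS and centrifuged. The pellet was red-cell-lysed for 5 min (Tris-base 2.6 g/L, NH4Cl 7.47 g/L, pH 7.2), then passed through a 300-mesh sieve. The resulting lymphocytes were tested by MTT assay, and survival rate was scored at 5 μM.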

inhibition [4] | SMILES | IC50 [1] | IC50 [2] | IC50 [3] | IC50 [5] | viability at 5 µM [6]
 | C[C@@H]1O[C@@]12[C@@H]1O[C@@H]3C[C@H]2[C@@]2(C)CC[C@H]4[C@@H](CC[C@@H]5C[C@@H](O)CC[C@@]54C)[C@@]32O1 | > 100 µM | > 100 µM | > 100 µM |  | 
inactive | COC(=O)CCC(=O)C1=CC=C2[C@@H]3CC[C@@H]4C[C@@H](O)CC[C@]4(C)[C@H]3CC[C@]12C | > 100 µM | > 100 µM | > 100 µM |  | 
 | C/C=C(\C=O)[C@H]1[C@@H](OC(C)=O)[C@H]2O[C@]23[C@@H]2CC[C@@H]4C[C@@H](O)CC[C@]4(C)[C@H]2CC[C@]13C | > 100 µM | > 26.8 µM | 45.6 µM |  | 
 | C=CC1=CO[C@]23C[C@H](OC(C)=O)[C@H]1[C@@]2(C)CC[C@H]1[C@H]3CC[C@@H]2C[C@@H](O)CC[C@@]21C | > 100 µM | 64.8 µM | > 100 µM |  | 
inactive | C=CC1=CO[C@]23CC[C@H]1[C@@]2(C)CC[C@H]1[C@H]3CC[C@]2(O)C[C@@H](O)CC[C@]12C | 79.4 µM | 68.7 µM | > 100 µM |  | 
 | C[C@]12CC[C@H](O)C[C@H]1CC[C@@H]1[C@@H]2CC[C@]2(C)[C@@H](c3ccc(=O)oc3)CC[C@]12O [BUFALIN] |  | 0.6 µM | 0.6 µM | 11 nM | 100%
 | C[C@]12CC[C@H](O)C[C@H]1CC[C@@H]1[C@@H]2CC[C@]2(C)[C@@H](c3ccc(=O)oc3)C[C@H]3O[C@]132 [BUFOGENIN] | > 100 µM | 43.3 µM | > 100 µM |  | 
 | CC(=O)O[C@H]1C[C@]2(O)[C@@H]3CC[C@@H]4C[C@@H](O)CC[C@]4(C)[C@H]3CC[C@]2(C)[C@H]1c1ccc(=O)oc1 [BUFOTALIN] |  | 0.5 µM | 0.9 µM |  | 100%
 | CC(=O)O[C@H]1[C@H]2O[C@]23[C@@H]2CC[C@@H]4C[C@@H](O)CC[C@]4(C)[C@H]2CC[C@]3(C)[C@H]1c1ccc(=O)oc1 [CINOBUFAGIN] |  | 5.5 µM | 6.5 µM |  | 100%
 | COc1cccc2c1C(=O)c1c(O)c3c(c(O)c1C2=O)C[C@@](O)(C(=O)CO)C[C@@H]3O[C@H]1C[C@H](N)[C@H](O)[C@H](C)O1 [DOXORUBICIN] |  |  | 0.1 µM |  | 
 | C[C@]12CC[C@H](O)C[C@@]1(O)CC[C@@H]1[C@@H]2CC[C@]2(C)[C@@H](c3ccc(=O)oc3)CC[C@]12O [TELOCINOBUFAGIN] |  | 2.4 µM | 3 µM |  | 100%
